Data on 13 compounds can be found in PubChem BioAssay.

By inhibition is commonly meant the relative decrease from the control value, in per cent.

The nature of experiment [1]: inhibitors of TNFa-induced NFkB p65 translocation, primary screen, imaging, HUVEC, MLSMR starter and 10KST1 sets (AID 438;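 active = inhibition above 20% together with a positive visual image hit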;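 note: compound added about 3h40 before a 20 min TNFalpha stimulation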;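 for inhibition: signal is the nuclear over cytoplasmic p65 intensity ratio per well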). The settings on record: HUVEC TNFa-induced p65 nuclear translocation; cell count: measured here: nuclei count (cytotoxicity indicator), at 2.08 µM; inhibition: at 2 µM, stronger effect = higher value, 0% TNFa-plus-vehicle, 100% no-TNFa wells.
Experiment [2] is described as follows: inhibitors of mutant huntingtin aggregation, primary screen, imaging, exon1htt(103Q)mCFP cells, high-content imaging (AID 483;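 active = visual image review flags a hit and inhibition of aggregation exceeds 20%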;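 note: compound exposure lasted 3 days before fixation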;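 for nuclei count: percent of the per-plate median nuclei count of sample wells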). The following applies: exon1htt(103Q)mCFP cell line, aggregate imaging, at 2 µM; inhibition of aggregation: stronger effect = higher value; nuclei count: measured here: cell count, toxicity.
A short description of experiment [3]: inhibitors of E-selectin induction by TNFa, primary screen, imaging, HUVEC, immunofluorescence, MLSMR starter and 10KST1 sets (AID 487;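 active = visually confirmed hit in the image check and inhibition above 20%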;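 for inhibition: signal is fraction of cell area covered by stained E-selectin grains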;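 for nuclei count: 100% = median nuclei count of all wells on the same plate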). The settings on record: HUVEC TNFalpha-induced E-selectin immunofluorescence imaging, at 2 µM; inhibition: stronger effect = higher value; nuclei count: measured here: cell number, toxicity.
Experiment [4] deals with Voltage-gated potassium channel subunit beta-2 (Rattus norvegicus) (UniProt P62483). The experiment is described as follows: KvBeta enzyme negative modulators, primary screen, biochemical, NADPH fluorescence (AID 622;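 active = fluorescence slope higher than the sample average by over 3 SD, cut at about -0.22 in these data, passing the limit was not always enough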;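 note: slope of raw intensity against log time taken from 70 to 1610 s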). The settings on record: recombinant KvBeta, 4-cyanobenzaldehyde reduction, at 10 µM, stronger effect = higher value.
Experiment [5] shares this target. The experiment is described as follows: KvBeta positive modulators, primary screen, biochemical, NADPH fluorescence (AID 623;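 active = NADPH fluorescence slope more negative than the mean of all samples by about 3 SD, 99.7% confidence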;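 note: fluorescence intensity change per second fitted from 20 to 320 s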). The following applies: Recombinant KvBeta, NADPH fluorescence decrease slope, 10 min; at 10 µM; stronger effect = lower value.
In experiment [6] the target is Alpha-2C adrenergic receptor (Homo sapiens) (UniProt P18825). The experiment is described as follows: modulators of alpha2C/GIRK thallium flux, primary screen, cell-based, HEK293 alpha2C/GIRK1/2 (AID 624).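 Note: slope of fluorescence ratio to pre-addition baseline per second over 15 to 24 s.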 The following applies: thallium flux BTC fluorescence, at 10 µM, actives lie on both sides.
The nature of experiment [7]: inhibitors of larval lipid processing in zebrafish, primary screen, whole organism, PED6 fluorescence, gall bladder and intestine (AID 686;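 active = a full or partial loss of lipid-probe fluorescence in the fish gall bladder, intestine or both, judged by eye; inactive = no fluorescence loss, or compound toxic to the fish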;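 note: larvae 5 to 7 days old with five fish per well; signal comes from phospholipase A2 cleavage of quenched PED6 carried via bile; overnight exposure to compound and PED6 before scoring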). The following applies: Zebrafish larvae PED6 lipid processing, fluorescence scoring; screened at 20 µM (by protocol). The essentials: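 Test system – live zebrafish larvae aged 5-7 days, whole organism · Buffer or medium – E3 fish medium · Reagent – quenched phospholipase substrate PED6, 100 nM final, ingested by larvae · Doses – 20 µM single dose · Incubation – overnight compound and PED6 incubation · Technique – visual fluorescence microscopy scoring of gall bladder, gut · Read-out basis – visual per-well fluorescence inhibition score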

Experiment [8] can be described thus: inhibitors of Sendai virus-induced IRF3 signaling, primary screen, TLR/RLR signaling modifier project, cell-based, Sendai virus stimulus, luciferase, 10K MLSCN set (AID 602276;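 active = inhibition at or above 50% at 10 µM; inactive = inhibition below 50%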;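 note: firefly luciferase from ISG56 promoter only with Renilla not read in this screen; 0% = Sendai virus plus DMSO and 100% = medium plus DMSO without virus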). The settings on record: HEK293 RL24 IRF3 luciferase reporter, at 10 µM, stronger effect = higher value. (Reporter assays use an easily measured gene product as a stand-in for the process of interest.)

Experiment [9] is described as follows: inhibitors of poly I:C-induced TLR3 signaling, primary screen, cell-based, poly I:C stimulus, luciferase, 10K MLSCN set (AID 602277;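 active = inhibition of the reporter signal at or above 50%; inactive = inhibition below 50%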). The following applies: HEK293-TLR3 RL24 IRF3 luciferase reporter, at 10 µM, stronger effect = higher value.

Activity calls are given as the source filed them.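 Rule for the calls, unless noted: active = fluorescence slope after compound addition differing from the mean of all screened samples at 99.7% confidence, in either direction; inactive = the rest.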

Chain of Alpha-2C adrenergic receptor (Homo sapiens) (P18825 whole entry, looked up): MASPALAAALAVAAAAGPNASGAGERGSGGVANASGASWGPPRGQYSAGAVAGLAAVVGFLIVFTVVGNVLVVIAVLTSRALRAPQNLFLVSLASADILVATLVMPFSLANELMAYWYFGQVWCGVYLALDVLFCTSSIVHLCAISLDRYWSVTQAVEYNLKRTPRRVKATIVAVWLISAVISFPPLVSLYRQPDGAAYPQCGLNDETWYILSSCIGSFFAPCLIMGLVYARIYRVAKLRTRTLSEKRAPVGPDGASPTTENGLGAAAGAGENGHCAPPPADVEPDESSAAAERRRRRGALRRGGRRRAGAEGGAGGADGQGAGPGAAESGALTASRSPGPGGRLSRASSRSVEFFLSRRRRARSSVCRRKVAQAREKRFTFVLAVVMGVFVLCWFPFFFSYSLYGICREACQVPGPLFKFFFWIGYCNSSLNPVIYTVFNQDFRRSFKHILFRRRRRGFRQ
Chain of Voltage-gated potassium channel subunit beta-2 (Rattus norvegicus) (P62483 whole entry, looked up): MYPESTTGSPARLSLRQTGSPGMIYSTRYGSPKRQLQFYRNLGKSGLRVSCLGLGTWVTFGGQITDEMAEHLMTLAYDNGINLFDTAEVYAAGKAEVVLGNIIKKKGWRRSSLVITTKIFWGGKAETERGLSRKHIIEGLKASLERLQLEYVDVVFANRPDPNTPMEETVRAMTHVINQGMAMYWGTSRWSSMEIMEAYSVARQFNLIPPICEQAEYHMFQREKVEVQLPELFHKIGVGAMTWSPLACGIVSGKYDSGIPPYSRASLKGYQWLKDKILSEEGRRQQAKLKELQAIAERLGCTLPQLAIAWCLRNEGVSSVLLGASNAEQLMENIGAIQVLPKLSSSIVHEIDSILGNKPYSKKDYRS

Consider `O=C(CSc1nc2ccccc2c(=O)n1Cc1ccco1)NCc1ccccc1`, for which, in experiment [1], the cell count is 399. The inhibition in [1] is -6.1% (inactive); in experiment [3] it was -6.6% (inactive); in [8], 19.4% (inactive); in experiment [9], 9.86% (inactive). Also, the inhibition of aggregation in experiment [2] was 1.9% (inactive). Also, the values for the nuclei count in experiment [2] and in experiment [3] were 87.8% and 103%, respectively. The fluorescence slope in experiment [4] is -0.439 (inactive). Further, in experiment [5], the NADPH fluorescence slope is -4.9e-05 (inactive). The slope in experiment [6] was 0.0067 (inactive). The compound was classed as inactive in experiment [7].
Consider `CCCn1nnc(NCc2ccc(OCc3cccs3)c(OC)c2)n1`, for which, in experiment [1], the cell count was 226. Moreover, the inhibition in [1] was -5.8% (inactive); in [3], -51.4% (inactive); in experiment [8], 8.88% (inactive); in experiment [9], 6.19% (inactive). Also, the inhibition of aggregation in experiment [2] is 7.5% (inactive). For the same compound, the nuclei count in experiment [2] is 90%; in experiment [3], 99%. Further, the fluorescence slope in experiment [4] was -0.467 (inactive). Besides, the NADPH fluorescence slope in experiment [5] is -3.7e-05 (inactive). For the same compound, in experiment [6], the slope was 0.00561 (inactive). Besides, the compound was called inactive in [7].
As to `COc1ccc(-c2noc(CSc3nc4ccccc4c(=O)n3-c3ccccc3)n2)cc1OC`, the cell count in experiment [1] stood at 498. The inhibition in experiment [1] is -1.8% (inactive); in [3], -114% (inactive); in experiment [8] it was 23.5% (inactive); in experiment [9] it was 26.1% (inactive). The inhibition of aggregation in experiment [2] was 12.7% (inactive). The nuclei count came out at 96.7% in [2] and 128% in experiment [3]. The fluorescence slope in [4] was -0.412 (inactive). Also, the NADPH fluorescence slope in experiment [5] was -4.5e-05 (inactive). Also, the slope in experiment [6] is 0.0108 (active). Moreover, in experiment [7], the compound was called inactive.
In the case of `COc1ccc(CC(=O)Nc2cc(Cl)ccc2O)cc1`, the cell count in experiment [1] was 605. Further, the inhibition in [1] is -9.3% (inactive); in experiment [3], -72% (inactive); in experiment [8], -8.56% (inactive); in [9], -1.02% (inactive). Moreover, in experiment [2], the inhibition of aggregation was 12% (inactive). For the same compound, the nuclei count in experiment [2] came to 99.8%; in [3], 108%. The fluorescence slope in experiment [4] was -0.409 (inactive). Also, the NADPH fluorescence slope in experiment [5] was -1.5e-05 (inactive). Further, the slope in experiment [6] is 0.00576 (inactive). Besides, the compound was classed as inactive in experiment [7].
On to `Cc1[nH]nc(-c2ccc(O)c(C)c2O)c1-c1cnn(-c2ccccc2)c1`, for which the cell count in experiment [1] amounted to 345. The inhibition in [1] was 1.5% (inactive); in experiment [3], 45.5% (inactive); in experiment [8], 11.4% (inactive); in [9], 5.23% (inactive). Moreover, in experiment [2], the inhibition of aggregation is 10.3% (inactive). The nuclei count is 111% in [2] and 97.8% in experiment [3]. The fluorescence slope in [4] was -0.438 (inactive). In addition, the NADPH fluorescence slope in experiment [5] was -2.4e-05 (inactive). In experiment [6], the slope is 0.00436 (inactive). Moreover, the outcome in [7] was inactive.
Take `COCCNC(=O)C(c1ccc(C)o1)N(C(=O)c1snc(C(N)=O)c1N)c1ccc(C)cc1` (stereo unspecified): the cell count in experiment [1] stood at 498. In addition, the inhibition was -3.6% (inactive) in experiment [1], 73.6% (inactive) in experiment [3], 12.5% (inactive) in experiment [8] and 7.41% (inactive) in experiment [9]. In experiment [2], the inhibition of aggregation is 19.7% (inactive). Further, the nuclei count in experiment [2] came to 94%; in experiment [3] it was 65.5%. The fluorescence slope in experiment [4] was -0.378 (inactive). In addition, in experiment [5], the NADPH fluorescence slope was -5.3e-05 (inactive). Besides, the slope in experiment [6] was 0.00521 (inactive). Besides, the call in [7] was inactive.
Turning to `CCN(CC)S(=O)(=O)c1cccc(-c2nnc(SCCOc3ccccc3C)o2)c1`, in experiment [1], the cell count turned out to be 356. Further, the inhibition in [1] is 0.4% (inactive); in experiment [3] it was 3.8% (inactive); in [8], 9.64% (inactive); in experiment [9], -24.4% (inactive). The inhibition of aggregation in experiment [2] is -13.5% (inactive). Besides, the results for the nuclei count in experiment [2] and in experiment [3] were 95.4% and 114%, respectively. The fluorescence slope in experiment [4] was -0.458 (inactive). Moreover, the NADPH fluorescence slope in experiment [5] was -8e-05 (inactive). In experiment [6], the slope is 0.00732 (inactive). Also, the outcome in [7] was inactive.
`CC(=O)/C(C[N+]1(C)CCCCC1)=N\O`: the cell count in experiment [1] came out at 566. The inhibition is 12.1% (inactive) in experiment [1], 26.6% (inactive) in experiment [3], 8.76% (inactive) in experiment [8] and 13.4% (inactive) in experiment [9]. The inhibition of aggregation in [2] is 17.4% (inactive). The nuclei count in [2] and in experiment [3] was 107% throughout. In addition, the fluorescence slope in experiment [4] is -0.403 (inactive). Moreover, the NADPH fluorescence slope in experiment [5] was -5.2e-05 (inactive). Moreover, the slope in experiment [6] is 0.00495 (inactive). Further, the outcome in [7] was inactive.
Regarding `COc1ccc(-c2nsc(SCC(=O)Nc3cc(C)on3)n2)cc1`, in experiment [1], the cell count was determined as 245. The inhibition in experiment [1] was -7% (inactive); in experiment [3], 50.5% (inactive); in experiment [8], 21.4% (inactive); in experiment [9], 17.9% (inactive). In [2], the inhibition of aggregation is 14.4% (inactive). The nuclei count in [2] amounted to 84.3%; in experiment [3] it was 64.4%. Further, the fluorescence slope in experiment [4] is -0.396 (inactive). Besides, the NADPH fluorescence slope in experiment [5] is -2.2e-07 (inactive). Besides, the slope in [6] is 0.0058 (inactive). In experiment [7], the result was inactive.
For the compound `O=C(COC(=O)CCOc1ccccc1)Nc1ccc(Cl)cn1`, in [1], the cell count came to 723. Further, the inhibition is 5.7% (inactive) in [1], 35.5% (inactive) in experiment [3], 5.25% (inactive) in experiment [8] and 8.02% (inactive) in experiment [9]. In addition, the inhibition of aggregation in experiment [2] is -12.2% (inactive). The nuclei count in [2] came to 101%; in experiment [3], 88.1%. In [4], the fluorescence slope was -0.489 (inactive). In addition, the NADPH fluorescence slope in experiment [5] was -1.8e-05 (inactive). Further, the slope in experiment [6] is 0.00492 (inactive). Also, the result in experiment [7] was inactive.
On to `CC(=O)c1cccc(NC(=O)NCc2ccco2)c1`, for which the cell count in experiment [1] was determined as 385. In addition, the inhibition in [1] was 0.8% (inactive); in experiment [3] it was -43.8% (inactive); in experiment [8], -3.74% (inactive); in [9] it was -37.3% (inactive). For the same compound, the inhibition of aggregation in experiment [2] was -4.5% (inactive). For the same compound, the nuclei count in experiment [2] stood at 74.6%; in experiment [3], 79.8%. The fluorescence slope in experiment [4] is -0.386 (inactive). For the same compound, the NADPH fluorescence slope in experiment [5] was 6.8e-06 (inactive). In addition, in experiment [6], the slope is 0.00558 (inactive). For the same compound, in experiment [7], the outcome was inactive.
Take `Cc1cc(C(=O)Nc2c(C)n(C)n(-c3ccccc3)c2=O)c(C)o1`: in experiment [1], the cell count came to 330. The inhibition in [1] is -1.4% (inactive); in experiment [3], 2% (inactive); in experiment [8], 17% (inactive); in experiment [9], 14.7% (inactive). The inhibition of aggregation in [2] is 5.3% (inactive). For the same compound, the nuclei count was 101% in experiment [2] and 100% in experiment [3]. Further, the fluorescence slope in [4] is -0.412 (inactive). In addition, in experiment [5], the NADPH fluorescence slope is -7.3e-05 (inactive). The slope in experiment [6] is 0.00524 (inactive). Also, in [7], the compound was called inactive.
As for `Cc1cccc(NC(=O)c2ccc(S(=O)(=O)N(C)C)cc2)n1`, the cell count in experiment [1] is 290. For the same compound, the inhibition was -5.5% (inactive) in [1], -126% (inactive) in experiment [3], -11.6% (inactive) in experiment [8] and -45.9% (inactive) in [9]. Also, the inhibition of aggregation in experiment [2] is 4.5% (inactive). Further, the results for the nuclei count in [2] and in experiment [3] were 108% and 94.4%, respectively. Moreover, in experiment [4], the fluorescence slope was -0.318 (inactive). Besides, the NADPH fluorescence slope in experiment [5] was -2.4e-05 (inactive). Further, the slope in experiment [6] was 0.00507 (inactive). Besides, in experiment [7], the compound was called inactive.
